Source: ChEMBL document CHEMBL2390915, “Synthesis and biological evaluation of arctigenin ester and ether derivatives as activators of AMPK” (Bioorg Med Chem, 2013)

system: L6; experiment: Activation of AMPK in rat L6 cells assessed as phosphorylated protein level at 40 uM after 30 mins by Western blot analysis relative to arctigenin; assay type: cell-based
Procedure, shortened: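 L6 myoblasts kept in DMEM + 10% FBS at 37 °C, 5% CO2, then differentiated to myotubes in DMEM + 2% horse serum once 90% confluent. Cells exposed to 40 µM compound for 30 min. Lysates (Tris-HCl pH 7.5, NaCl, Na3VO4, Triton X-100, protease inhibitors) immunoblotted for phospho-AMPK and total AMPK by chemiluminescence. Band intensity × area normalized to total AMPK; three independent experiments.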

In order of rising fold change (FC):
1. COc1ccc(C[C@H]2COC(=O)[C@@H]2Cc2ccc(OCCc3ccc(C(C)(C)C)cc3)c(OC)c2)cc1OC  0.09
2. CCOc1ccc(C[C@H]2C(=O)OC[C@@H]2Cc2ccc(OC)c(OC)c2)cc1OC  0.14
3. COCCOc1ccc(C[C@H]2C(=O)OC[C@@H]2Cc2ccc(OC)c(OC)c2)cc1OC  0.17
4. COc1ccc(C[C@H]2COC(=O)[C@@H]2Cc2ccc(OCCc3ccccc3)c(OC)c2)cc1OC  0.2
5. COc1ccc(C[C@H]2COC(=O)[C@@H]2Cc2ccc(OC(C)C)c(OC)c2)cc1OC  0.2
6. COc1ccc(C[C@H]2COC[C@@H]2Cc2ccc(OC(=O)C3CCCCC3)c(OC)c2)cc1OC  0.23
7. COc1ccc(C[C@H]2COC(=O)[C@@H]2Cc2ccc(OCCc3ccccc3Cl)c(OC)c2)cc1OC  0.24
8. COc1ccc(C[C@H]2COC[C@@H]2Cc2ccc(OC(=O)CC(C)C)c(OC)c2)cc1OC  0.25
9. CCCC(=O)Oc1ccc(C[C@H]2COC[C@@H]2Cc2ccc(OC)c(OC)c2)cc1OC  0.25
10. COc1ccc(C(=O)Oc2ccc(C[C@H]3COC[C@@H]3Cc3ccc(OC)c(OC)c3)cc2OC)cc1  0.25
11. COc1ccc(C[C@H]2COC[C@@H]2Cc2ccc(OC(C)=O)c(OC)c2)cc1OC  0.26
12. COc1ccc(C[C@H]2COC(=O)[C@@H]2Cc2ccc(OCCc3ccc(Cl)cc3)c(OC)c2)cc1OC  0.26
13. COc1ccc(C[C@H]2COC(=O)[C@@H]2Cc2ccc(OCCc3ccc4c(c3)OCO4)c(OC)c2)cc1OC  0.28
14. COc1ccc(C[C@H]2COC(=O)[C@@H]2Cc2ccc(OC(=O)c3ccc(OC)c(OC)c3)c(OC)c2)cc1OC  0.3
15. COc1ccccc1CCOc1ccc(C[C@H]2C(=O)OC[C@@H]2Cc2ccc(OC)c(OC)c2)cc1OC  0.32
16. COc1ccc(CCOc2ccc(C[C@H]3C(=O)OC[C@@H]3Cc3ccc(OC)c(OC)c3)cc2OC)cc1  0.32
17. COc1ccc(C[C@H]2COC(=O)[C@@H]2Cc2ccc(OC(=O)CC(C)(C)C)c(OC)c2)cc1OC  0.32
18. COc1ccc(C[C@H]2COC(=O)[C@@H]2Cc2ccc(OCCc3ccccc3F)c(OC)c2)cc1OC  0.34
19. CCOc1ccc(CCOc2ccc(C[C@H]3C(=O)OC[C@@H]3Cc3ccc(OC)c(OC)c3)cc2OC)cc1OCC  0.34
20. COc1ccc(C[C@H]2COC(=O)[C@@H]2Cc2ccc(OCCc3ccc(F)cc3)c(OC)c2)cc1OC  0.35
21. COc1ccc(COc2ccc(C[C@H]3C(=O)OC[C@@H]3Cc3ccc(OC)c(OC)c3)cc2OC)cc1OC  0.36
22. COc1ccc(C[C@H]2COC[C@@H]2Cc2ccc(OC(=O)c3ccc(F)cc3)c(OC)c2)cc1OC  0.37
23. COc1ccc(C[C@H]2COC[C@@H]2Cc2ccc(OC(=O)c3ccco3)c(OC)c2)cc1OC  0.41
24. COc1ccc(C[C@H]2COC(=O)[C@@H]2Cc2ccc(OC(=O)c3ccc(C)cc3)c(OC)c2)cc1OC  0.46
25. COc1ccc(C(=O)Oc2ccc(C[C@H]3C(=O)OC[C@@H]3Cc3ccc(OC)c(OC)c3)cc2OC)cc1  0.46
26. COc1ccc(C[C@H]2COC(=O)[C@@H]2Cc2ccc(OC(=O)CC(C)C)c(OC)c2)cc1OC  0.48
27. COc1cc(C[C@H]2COC[C@@H]2Cc2ccc(OC)c(OC)c2)ccc1O  0.49
28. COc1ccc(C[C@H]2COC(=O)[C@@H]2Cc2ccc(OCCc3cc(OC)c(OC)c(OC)c3)c(OC)c2)cc1OC  0.57
29. COc1ccc(C[C@H]2COC(=O)[C@@H]2Cc2ccc(OC(=O)C3CC3)c(OC)c2)cc1OC  0.62
30. COc1ccc(C[C@H]2COC(=O)[C@@H]2Cc2ccc(OC(=O)c3ccc(F)cc3)c(OC)c2)cc1OC  0.63
31. COc1cccc(C(=O)Oc2ccc(C[C@H]3C(=O)OC[C@@H]3Cc3ccc(OC)c(OC)c3)cc2OC)c1  0.64
32. CCc1cncc(CCOc2ccc(C[C@H]3COC[C@@H]3Cc3ccc(OC)c(OC)c3)cc2OC)c1  0.64
33. COc1ccc(C[C@H]2COC[C@@H]2Cc2ccc(OCC(=O)c3ccc(OC)c(OC)c3)c(OC)c2)cc1OC  0.66
34. COc1cc(CCOc2ccc(C[C@H]3COC[C@@H]3Cc3ccc(OC)c(OC)c3)cc2OC)cc(OC)c1  0.68
35. COc1ccc(CC(=O)Oc2ccc(C[C@H]3C(=O)OC[C@@H]3Cc3ccc(OC)c(OC)c3)cc2OC)cc1OC  0.69
36. COc1cccc(CCOc2ccc(C[C@H]3C(=O)OC[C@@H]3Cc3ccc(OC)c(OC)c3)cc2OC)c1  0.69
37. COc1ccc(C[C@H]2COC(=O)[C@@H]2Cc2ccc(OC(=O)c3ccco3)c(OC)c2)cc1OC  0.69
38. COc1ccc(CCCOc2ccc(C[C@H]3C(=O)OC[C@@H]3Cc3ccc(OC)c(OC)c3)cc2OC)cc1OC  0.71
39. COc1ccc(C[C@H]2COC[C@@H]2Cc2ccc(OC(=O)c3cccnc3)c(OC)c2)cc1OC  0.71
40. COc1cc(CCOc2ccc(C[C@H]3C(=O)OC[C@@H]3Cc3ccc(OC)c(OC)c3)cc2OC)cc(OC)c1  0.73
41. COc1ccc(C[C@H]2COC[C@@H]2Cc2ccc(OCCc3ccc(Cl)cc3)c(OC)c2)cc1OC  0.79
42. COc1ccc(C[C@H]2COC[C@@H]2Cc2ccc(OCCc3cccnc3)c(OC)c2)cc1OC  0.81
43. COc1ccc(C[C@H]2COC(=O)[C@@H]2Cc2ccc(OC(=O)c3ccccc3)c(OC)c2)cc1OC  0.81
44. COc1ccc(C[C@H]2COC(=O)[C@@H]2Cc2ccc(OC(=O)C(C)C)c(OC)c2)cc1OC  0.82
45. COc1cccc(C(=O)Oc2ccc(C[C@H]3COC[C@@H]3Cc3ccc(OC)c(OC)c3)cc2OC)c1  0.82
46. COc1ccc(C[C@H]2COC[C@@H]2Cc2ccc(OC(=O)c3ccc(OC)c(OC)c3)c(OC)c2)cc1OC  0.82
47. COc1ccc(CC(=O)Oc2ccc(C[C@H]3COC[C@@H]3Cc3ccc(OC)c(OC)c3)cc2OC)cc1OC  0.83
48. C/C=C/C(=O)Oc1ccc(C[C@H]2C(=O)OC[C@@H]2Cc2ccc(OC)c(OC)c2)cc1OC  0.86
49. COc1ccc(C[C@H]2COC(=O)[C@@H]2Cc2ccc(OC(=O)c3cccnc3)c(OC)c2)cc1OC  0.87
50. COc1ccc(CCOc2ccc(C[C@H]3COC[C@@H]3Cc3ccc(OC)c(OC)c3)cc2OC)cc1  0.9
51. COc1ccc(C[C@H]2COC[C@@H]2Cc2ccc(OCCc3ccc(F)c(F)c3)c(OC)c2)cc1OC  0.91
52. CCC(=O)Oc1ccc(C[C@H]2C(=O)OC[C@@H]2Cc2ccc(OC)c(OC)c2)cc1OC  0.92
53. COc1ccc(CCOc2ccc(C[C@H]3C(=O)OC[C@@H]3Cc3ccc(OC)c(OC)c3)cc2OC)cc1OC  0.93
54. CCCC(=O)Oc1ccc(C[C@H]2C(=O)OC[C@@H]2Cc2ccc(OC)c(OC)c2)cc1OC  0.94
55. COc1ccc(C[C@H]2COC[C@@H]2Cc2ccc(OCCc3ccc(F)cc3)c(OC)c2)cc1OC  0.97
56. COc1ccc(CCCOc2ccc(C[C@H]3COC[C@@H]3Cc3ccc(OC)c(OC)c3)cc2OC)cc1OC  0.97
57. COc1ccc(C[C@H]2COC(=O)[C@@H]2Cc2ccc(OC(C)=O)c(OC)c2)cc1OC  1.11
58. CCCCC(=O)Oc1ccc(C[C@H]2C(=O)OC[C@@H]2Cc2ccc(OC)c(OC)c2)cc1OC  1.16
59. COc1ccc(C[C@H]2COC[C@@H]2Cc2ccc(OCCc3cc(OC)c(OC)c(OC)c3)c(OC)c2)cc1OC  1.25
60. COc1cccc(CCOc2ccc(C[C@H]3COC[C@@H]3Cc3ccc(OC)c(OC)c3)cc2OC)c1  1.33
61. COc1ccc(CCOc2ccc(C[C@H]3COC[C@@H]3Cc3ccc(OC)c(OC)c3)cc2OC)cc1OC  1.45
